Published values gathered from unrelated publications.
Compare with care: the assays were run in different laboratories. pEC50, pIC50, pKd, pKi: −log10 of the molar value.
ADRA2A: Alpha-2A adrenergic receptor (ADRA2A, Homo sapiens, UniProt P08913)
SLC18A2: Synaptic vesicular amine transporter (SLC18A2, Homo sapiens, UniProt Q05940)
LATS1: Serine/threonine-protein kinase LATS1 (LATS1, Homo sapiens, UniProt O95835)

Structure (SMILES)	target	assay	conditions	endpoint	result
COc1cc(C)c(/C=C/C(C)=C/C=C/C(C)=C/C(=O)O)c(C)c1C	Carbonic anhydrase 2 (CA2, Homo sapiens, UniProt P00918)	enzyme activity, inhibitor, absorbance	pH 7.4	pIC50	4.90
Cc1ccc(N2CCN(Cc3cccnc3Oc3ccc(-c4c(C)c(=O)[nH]c(=O)n4C)c(C)c3)CC2)cc1C	ADRA2A	ligand displacement, radioligand	–	pKi	6.26
Cc1cnc(Nc2ccc(OCCN3CCCC3)cc2)nc1Nc1cccc(S(=O)(=O)NC(C)(C)C)c1	SLC18A2	transporter uptake, inhibitor, radiometric	cell membranes	pIC50	6.38
Cc1cc(Oc2ncccc2CN2CCN(Cc3ccc(F)cc3)CC2)ccc1-c1c(C)c(=O)[nH]c(=O)n1C	ADRA2A	ligand displacement, radioligand	–	pKi	5.66
CC(C)(C)NC(=O)C1CCN(Cc2cccc(NC(=O)c3ccc(F)cc3)c2)CC1	Atypical chemokine receptor 3 (ACKR3, Homo sapiens, UniProt P25106)	β-arrestin recruitment, agonist, luciferase	–	pEC50	8.00
Cc1cc(Oc2ncccc2CN2CCN(CCc3ccccc3)CC2)ccc1-c1c(C)c(=O)[nH]c(=O)n1C	ADRA2A	ligand displacement, radioligand	–	pKi	5.60
COc1cc2nc(N(C)CCCNC(=O)C3CCCO3)nc(N)c2cc1OC (stereo not drawn)	SLC18A2	transporter uptake, inhibitor	–	pIC50	6.60
Cc1cc(Oc2ncccc2CN2CCN(c3cccc(F)c3)CC2)ccc1-c1c(C)c(=O)[nH]c(=O)n1C	ADRA2A	ligand displacement, radioligand	–	pKi	7.05
OC1(c2ccc(-c3ccnc4[nH]cc(F)c34)cc2)CCCNC1 (stereo not drawn)	LATS1	enzyme activity, inhibitor, radiometric	–	pIC50	7.59
Cc1cc(Oc2ncccc2CN2CCN(c3cccc4ccccc34)CC2)ccc1-c1c(C)c(=O)[nH]c(=O)n1C	ADRA2A	ligand displacement, radioligand	–	pKi	6.73
O=C1Cc2cc(CCN3CCN(c4nsc5ccccc45)CC3)c(Cl)cc2N1	SLC18A2	transporter uptake, inhibitor, radiometric	cell membranes	pIC50	7.82
O=C(O)c1cc2ccc(C#CC3(O)CCCCC3)cc2n1-c1ccccc1	Microphthalmia-associated transcription factor (Homo sapiens, UniProt O75030)	binding, ITC	–	pKd	4.87
CN(C)CCC(c1ccccc1)c1ccccn1 (stereo not drawn)	Carbonic anhydrase 1 (CA1, Homo sapiens, UniProt P00915)	enzyme activity, inhibitor, absorbance	pH 7.4	pIC50	4.69
CC(C)C[C@H](NC(=O)[C@H](CC(C)C)NC(=O)[C@H](Cc1c[nH]c2ccccc12)NC(=O)[C@H](CCC(N)=O)NC(=O)[C@@H](NC(=O)[C@H](Cc1ccccc1)NC(=O)[C@H](CC(=O)O)NC(=O)[C@H](CCC(N)=O)NC(=O)[C@H](C)NC(=O)[C@H](C)NC(=O)[C@H](CCCNC(=N)N)NC(=O)[C@H](CCC(=O)O)NC(=O)[C@H](CC(=O)O)NC(=O)[C@H](CC(C)C)NC(=O)[C@H](Cc1ccc(O)cc1)NC(=O)[C@H](CCCCN)NC(=O)[C@H](CO)NC(=O)[C@H](Cc1ccc(O)cc1)NC(=O)[C@H](CC(=O)O)NC(=O)[C@H](CO)NC(=O)[C@@H](NC(=O)[C@H](Cc1ccccc1)NC(=O)[C@@H](NC(=O)CNC(=O)[C@H](CCC(N)=O)NC(=O)C(C)(C)NC(=O)[C@@H](N)Cc1c[nH]cn1)[C@@H](C)O)[C@@H](C)O)C(C)C)C(=O)N[C@@H](CC(=O)O)C(=O)NCC(=O)NCC(=O)N1CCC[C@H]1C(=O)N[C@@H](CO)C(=O)N[C@@H](CC(C)C)C(=O)N[C@@H](CCCNC(=N)N)C(=O)N[C@@H](Cc1c[nH]cn1)C(=O)N[C@@H](Cc1ccc(O)cc1)C(=O)N[C@@H](CC(C)C)C(=O)N[C@@H](CC(N)=O)C(=O)N[C@@H](CC(C)C)C(=O)N[C@H](C(=O)N[C@H](C(=O)N[C@@H](CCCNC(=N)N)C(=O)N[C@@H](CCC(N)=O)C(=O)N[C@@H](CCCNC(=N)N)C(=O)N[C@@H](Cc1ccc(O)cc1)C(N)=O)[C@@H](C)O)C(C)C	Gastric inhibitory polypeptide receptor (GIPR, Homo sapiens, UniProt P48546)	reporter gene, agonist, luciferase	–	pEC50	9.55
O=c1n(CCCN2CCN(c3cccc(Cl)c3)CC2)nc2ccccn12	SLC18A2	transporter uptake, inhibitor	–	pIC50	5.56
Cc1cc(-c2ccnc3[nH]cc(F)c23)cc(F)c1[C@@]1(O)[C@H](C)CN(C2CCS(=O)(=O)CC2)C[C@@H]1C	LATS1	binding, TR-FRET	–	pKd	8.60
Cc1cc(Oc2ncccc2CN2CCN(c3cccc(Cl)c3Cl)CC2)ccc1-c1c(C)c(=O)[nH]c(=O)n1C	ADRA2A	ligand displacement, radioligand	–	pKi	6.67
O=C1Nc2ccc(Cl)cc2[C@@](C#CC2CC2)(C(F)(F)F)O1	SLC18A2	transporter uptake, inhibitor	–	pIC50	5.21
Clc1ccc(C2(c3ccc(-c4ccnc5[nH]ccc45)cc3)CCNCC2)cc1	LATS1	target engagement in cells, BRET	–	pIC50	5.65
CC(C)NCC(O)COc1ccc(COCCOC(C)C)cc1 (stereo not drawn)	SLC18A2	transporter uptake, inhibitor	–	pIC50	5.12
Cc1cc(-c2ccnc3[nH]cc(F)c23)cc(F)c1[C@@]1(O)[C@H](C)CN(C(=O)CN)C[C@@H]1C	LATS1	target engagement in cells, BRET	–	pIC50	8.21
